Measured values published in ChEMBL document CHEMBL5653613 (Mol Cancer Ther, 2013).
pIC50: −log10 of the molar value. Active and inactive are the calls of the source. The calls are words filed in the database; no cut-off is given here.

What was measured:
MCF7 [1] = experiment: Induction of apoptosis in human MCF7 cells assessed as early cells at 5 umol/L incubated for 3 days by Annexin V/PI staining based flow cytometry (reference value: 0.1 %); assay type: functional; details: dose 5 µmol/L; time 3 day; at 5 µM
[2] = Effect on paclitaxel resistance in human T47D cells with compound-induced polyploidy assessed as change in paclitaxel-induced cytotoxicity by measuring increase in paclitaxel IC50 at 5 umol/L preincubated for 72 hrs followed by compound washout and subsequent paclitaxel treatment for 72 hrs by MTS assay; assay type: functional, cell-based
ZR-75-1 [3] = experiment: Induction of polyploidy in human ZR-75-1 cells at 5 umol/L by microscopic analysis; assay type: functional, cell-based; details: dose 5.0 µmol/L, time 72.0 hrs, TDE = time-dependent effect
T47D [4] = experiment: Induction of polyploidy in human T47D cells with RON-/- at 5 umol/L incubated for 72 hrs by microscopic analysis (reference value: 83.5 %); assay type: functional; details: dose 5 µmol/L, at 5 µM
Procedure, shortened: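 Cells (2 106 per 60-mm dish) transiently transfected for 48 hours with 1 nmol/L scrambled or RON-specific siRNA, with knockdown confirmed by anti-RON Western blot. […] Polyploidy monitored and photographed by microscopy, with untransfected and scrambled-siRNA cells as comparators.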

ZR-75-1 [5] = experiment: Induction of polyploidy in human ZR-75-1 cells assessed as cells with 8N chromosome contents at 5 uM incubated for 48 hrs by PI staining based flow cytometry (reference value: 0); assay type: functional
T47D [6] = experiment: Induction of cell cycle arrest at cytokinesis in human T47D cells at 5 umol/L preincubated for 24 hrs followed by extensive compound washout and subsequent culturing in compound-free media measured upto 120 mins by immunofluorescence staining based analysis; assay type: functional; details: dose 5.0 µmol/L
Procedure, shortened: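 T-47D cells were treated at 37°C with 5 µmol/L for 24 h, washed extensively, then cultured in DMEM with 10% FBS for 30, 60 and 120 min. α- and γ-tubulin were detected by immunofluorescence with DAPI, imaged at 400×. The control was a 24 h preincubation with 5 µmol/L RO-3306. One of 2 experiments.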

ZR-75-1 [7] = experiment: Induction of polyploidy in human ZR-75-1 cells with RON-/- at 5 umol/L incubated for 72 hrs followed by media replacement without compound measured upto 10 days by microscopic analysis; assay type: functional, cell-based; details: dose 5.0 µmol/L
[8] = Cmax in athymic mouse xenografted with human GTL-16 cells upto 50 mg/kg, po qd for 14 days consecutively; assay type: ADME, organism-based; details: in vivo, time 14 day
T47D [9] = experiment: Cytotoxicity against human T47D cells at 1 to 2.5 umol/L incubated for 72 hrs by MTS assay; assay type: functional, cell-based; details: dose 1-2.5 µmol/L
MCF7 [10] = experiment: Induction of polyploidy in human MCF7 cells assessed as cells with 2N chromosome contents at 5 uM incubated for 72 hrs by PI staining based flow cytometry (reference value: 52); assay type: functional

With CCOc1ccn(-c2ccc(F)cc2)c(=O)c1C(=O)Nc1ccc(Oc2ccnc(N)c2Cl)c(F)c1 [BMS-777607] the Activity (MCF7 [1]) was 0.2%, the pIC50 [2] was 7.50 and the Activity (ZR-75-1 [3]) was “Tde”. For the same molecule, the Activity (T47D [4]) was 79.4%, the Activity (ZR-75-1 [5]) was 20 and the Activity (T47D [6]) was “Active”. For the same molecule, the Activity (ZR-75-1 [7]) was “Active”, the Cmax [8] was 43.7 µM and the Activity (T47D [9]) was “inactive”. The Activity (MCF7 [10]) was 12.
